Assay results from ChEMBL document CHEMBL4152320, “Discovery and development of novel salicylate synthase (MbtI) furanic inhibitors as antitubercular agents” (Eur J Med Chem, 2018).
Values after ≈ are worked out from the molar mass of the structure shown.

Columns and labels:
[1] = tested on: Mycobacterium tuberculosis; assay: Antimycobacterial activity against Mycobacterium bovis BCG in low iron containing medium; type: functional; conditions: variant bovis BCG
How it was run: (§1)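 M. bovis BCG MIC determined in liquid medium, comparing iron conditions: cells grown in 7H9/OADC (high iron) versus low-iron chelated Sauton's medium.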

[2] = tested on: Mycobacterium tuberculosis; assay: Antimycobacterial activity against Mycobacterium bovis BCG in 7H9 medium; type: functional; conditions: variant bovis BCG; how it was run: as §1
[3] = tested on: Mycobacterium tuberculosis; assay: Ratio of MIC for Mycobacterium bovis BCG in 7H9 medium to MIC for Mycobacterium bovis BCG in low iron containing medium; type: functional, variant bovis BCG

O=C(O)c1ccc(-c2ccc([N+](=O)[O-])cc2)o1
MIC [1]: 80 µM (≈ 18.7 µg/mL) | MIC [2]: 240 µM (≈ 56 µg/mL) | Ratio [3]: 3
